This note sets out measurements from ChEMBL document CHEMBL3632560, “1,4-Oxazine β-Secretase 1 (BACE1) Inhibitors: From Hit Generation to Orally Bioavailable Brain Penetrant Leads” (J Med Chem, 2015).

Each structure is given as a SMILES string.

A short description of data set [1]: Drug metabolism in human liver microsomes at 1 uM after 15 min by HPLC-MS/MS analysis. Type of data set: ADME. The following applies: read-out: Drug metabolism. In general terms: Liver microsomes are vesicles of endoplasmic reticulum, rich in cytochrome P450 enzymes.
Data set [2] is described as follows: Dissociation constant, pKa of the compound by potentiometric titration assay. Type of data set: physicochemical.
Data set [3] is described as follows: Drug metabolism in mouse liver microsomes at 1 uM after 15 min by HPLC-MS/MS analysis. To be noted: read-out: Drug metabolism. The data set is classed as ADME.
The next data set has as its system MDR1 (human). The data set can be described thus: Apparent permeability across apical to basolateral side in pig LLC cells transfected with human MDR1 at 5 uM by HPLC-MS/MS analysis. Type of data set: ADME, cell-based, Sus scrofa. The following applies: LLC-PK1.
A short description of data set [4]: Ratio of drug level in brain to plasma of pathogen free CD1 Swiss mouse at 10 mg/kg, po. Type of data set: ADME, organism-based. The procedure, abridged:
(§1)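 Fasted male CD1 Swiss SPF mice dosed 10 mg/kg p.o. (n=6) in 20% HPβCD at pH 3.9 or 20% SBEβCD at pH 3.5. Plasma and brain taken at 2, 4 and 7 h. One hemisphere used for drug bioanalysis; the other was homogenized for Aβ42 and Aβ total by sandwich immunoassay. Kp calculated from AUC0-last.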

Data set [5] in a line: Distribution coefficient, logD of the compound by chromatography. The data set is classed as physicochemical. The following applies: octanol/water.
Data set [6] is described as follows: Drug uptake in pathogen free CD1 Swiss mouse brain at 10 mg/kg, po after 4 hrs. The data set is classed as ADME, organism-based. To be noted: read-out: Drug uptake. A digest of the protocol: as §1
The nature of data set [7]: Drug metabolism in dog liver microsomes at 1 uM after 15 min by HPLC-MS/MS analysis. The following applies: read-out: Drug metabolism. Type of data set: ADME, Canis lupus familiaris. A digest of the protocol: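 Final solvent 0.01% DMSO and 0.5% acetonitrile. Reaction started with NADPH and quenched with acetonitrile at 15 min. Percent metabolized is parent loss measured by HPLC-MS/MS.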

Data set [8] is described as follows: Tmax in Beagle dog at 2.5 mg/kg, po. Type of data set: ADME, organism-based, Canis lupus familiaris. The following applies: in vivo. A digest of the protocol:
(§2)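 Fasted Beagle dogs, 2 male and 2 female per dose group, given doses from 0.08 to 10 mg/kg in 20% HPβCD at pH 3.5. Plasma drug levels followed over time to give Cmax, Tmax and T½. CSF Aβ42 measured by MesoScale electrochemiluminescence for up to 50 h after dosing.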

Data set [9] can be described thus: Elimination half-life in Beagle dog at 2.5 mg/kg, po. To be noted: in vivo, read-out: beta t1/2 (converted). The data set is classed as ADME, organism-based, Canis lupus familiaris. A digest of the protocol:
as §2

Data set [10] is described as follows: Cmax in Beagle dog at 2.5 mg/kg, po. The data set is classed as ADME, organism-based, Canis lupus familiaris. To be noted: in vivo. On the set-up: dose 2.5 mg/kg, route oral. A digest of the protocol:
as §2

For `C[C@@]1(c2cccc(NC(=O)c3ccc(Cl)cn3)c2)COCC(N)=N1`, the figures for the metabolised at 0.25 h, 1 µM in [1] and in data set [3] were 0% and 6%, respectively. The pKa (as a rule, the negative logarithm of the acid dissociation constant) in [2] turned out to be 9.6.

In the case of `COc1cnc(C(=O)Nc2ccc(F)c([C@]3(C)COCC(N)=N3)c2)cn1`, the metabolised at 0.25 h, 1 µM was determined as 1% in [1] and 6% in [3]. For the same compound, the Papp A→B (usually the apparent permeability from the apical to the basolateral side of a cell layer) at 5 µM in the data set with MDR1 (human) amounted to 3.7 ×10⁻⁶ cm/s. The pKa in data set [2] was 9.

`COc1cnc(C(=O)Nc2ccc(F)c([C@@]3(C)N=C(N)CO[C@H]3F)c2)cn1` came in with a pKa in data set [2] of 7.6.

For `COc1cnc(C(=O)Nc2ccc(F)c([C@@]3(C)N=C(N)CO[C@@H]3F)c2)cn1`, the figures for the metabolised at 0.25 h, 1 µM in data set [1], in [3] and in [7] were 31%, 3% and 70%, respectively. In addition, the Kp (in general, the ratio of the level in a tissue or fluid to that in plasma or blood) in data set [4] turned out to be 0.65. In addition, the chromatographic logD – broadly, lipophilicity estimated from chromatographic retention – in data set [5] came to 2.04. Besides, the concentration at 4 h in data set [6] stood at 195 ng/g. The compound further returned a pKa in [2] of 7.8.

In the case of `COc1cnc(C(=O)Nc2ccc(F)c([C@@]3(C)N=C(N)CO[C@@]3(F)C(F)(F)F)c2)cn1`, in [5], the chromatographic logD was found to be 3.43. For the same compound, in [2], the pKa amounted to 6.8.

In turn, `COc1cnc(C(=O)Nc2ccc(F)c([C@@]3(C)N=C(N)CO[C@]3(F)C(F)(F)F)c2)cn1` gave a pKa in data set [2] of 6.9.

In turn, `COc1cnc(C(=O)Nc2ccc(F)c([C@@]3(C4CC4)N=C(N)CO[C@@H]3F)c2)cn1` yielded a pKa in data set [2] of 7.8.

Take `C[C@]1(c2cc(NC(=O)c3ccc(Cl)cn3)ccc2F)N=C(N)CO[C@@H]1F`: the metabolised at 0.25 h, 1 µM in [1] was 0%; in data set [3] it was 17%; in data set [7] it was 7%. Also, the Papp A→B at 5 µM in the data set on MDR1 (human) was 8.5 ×10⁻⁶ cm/s. Besides, the pKa in data set [2] turned out to be 7.9.

On to `Cc1cc(Cl)cnc1C(=O)Nc1ccc(F)c([C@@]2(C)N=C(N)CO[C@@H]2F)c1`, for which the metabolised at 0.25 h, 1 µM came out at 16% in [1], 98% in data set [3] and 21% in data set [7]. Also, the Papp A→B at 5 µM in the data set on MDR1 (human) was 9.3 ×10⁻⁶ cm/s. In data set [2], this compound registered a pKa of 7.4.

In the case of `C[C@]1(c2cc(NC(=O)c3ccc(C#N)cn3)ccc2F)N=C(N)CO[C@@H]1F`, the Tmax (usually the time from dosing to the highest level) in [8] is 2.5 h. Besides, the metabolised at 0.25 h, 1 µM in [1] is 0%; in [3], 2%; in data set [7], 0%. For the same compound, the Kp in data set [4] came to 0.33. Also, the half-life in [9] is 25 h. Also, in data set [6], the concentration at 4 h worked out at 98 ng/g. The compound also had a pKa in [2] of 7.9. The Cmax – broadly, the highest concentration seen after dosing – in data set [10] is 571 ng/mL.

In data set [2], `CC1(c2ccccc2)COCC(N)=N1` (stereo not drawn) came in with a pKa of 9.8.

Compound `C[C@]1(c2cc(N)ccc2F)N=C(N)CO[C@@H]1F` displayed a pKa in data set [2] of 8.1.

The compound `C[C@]1(c2cc(N)ccc2F)N=C(N)CO[C@H]1C(F)(F)F` returned a pKa in data set [2] of 8.

In the case of `COc1cnc(C(=O)Nc2ccnc([C@@]3(C)N=C(N)CO[C@@H]3F)c2)cn1` (racemic), in [2], the pKa is 2.6.

On to `COc1cnc(C(=O)Nc2cc([C@@]3(C)N=C(N)CO[C@@H]3F)ccn2)cn1` (racemic), for which, in data set [2], the pKa was 2.8.
